From PubChem
Compounds with a hit are over-represented: about 2.2% of the library has one in this group of screens.
Exocytosis inh – lytic granule exocytosis inhibition. AID 651702. inhibition, % at 10 µM. TALL-104 LAMP-1 surface exposure, flow cytometry; cells stimulated with thapsigargin and PMA. hit rate 0.66% among 360,000;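 active = inhibition above about 55%, limit read from the data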
PfG6PD inh – PfG6PD (Plasmodium falciparum) enzyme inhibition; PfGluPho enzyme, NADPH resazurin-diaphorase fluorescence; inhibition, % at 20 µM; hit rate 0.78% among 350,000;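 active = inhibition reaching at least a set limit at 20 µM in the primary screen, cut at about 59% in these data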;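 also: 0% = DMSO wells with substrate and 100% = DMSO wells lacking glucose-6-phosphate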
ABHD5 PLIN5 PPI – blocks binding of human ABHD5 to perilipin-5; Split G. princeps luciferase complementation, luminescence, 4 h; inhibition, % at 4 µM; hit rate 0.78% among 360,000; AID 602281;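 active = inhibition above the mean inhibition across every tested compound plus 3 SD, cut at about 22% in these data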;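 also: 0% = DMSO only wells and the 100% control is not disclosed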
Target sequence (Q00G26 whole entry, looked up): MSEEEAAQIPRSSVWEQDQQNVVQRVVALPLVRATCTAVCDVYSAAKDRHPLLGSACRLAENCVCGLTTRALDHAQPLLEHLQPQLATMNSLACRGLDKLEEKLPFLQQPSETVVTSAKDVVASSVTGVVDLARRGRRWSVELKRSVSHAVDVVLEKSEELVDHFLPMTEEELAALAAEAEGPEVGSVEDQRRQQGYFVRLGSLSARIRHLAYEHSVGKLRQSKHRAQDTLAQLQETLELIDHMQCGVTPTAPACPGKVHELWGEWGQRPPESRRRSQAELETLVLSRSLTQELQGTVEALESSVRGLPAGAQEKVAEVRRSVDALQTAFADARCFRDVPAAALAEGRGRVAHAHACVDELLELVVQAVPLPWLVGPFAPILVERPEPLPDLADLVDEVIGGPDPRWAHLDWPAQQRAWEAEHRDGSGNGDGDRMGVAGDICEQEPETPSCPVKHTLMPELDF
Target sequence (Q8WTS1 whole entry, looked up): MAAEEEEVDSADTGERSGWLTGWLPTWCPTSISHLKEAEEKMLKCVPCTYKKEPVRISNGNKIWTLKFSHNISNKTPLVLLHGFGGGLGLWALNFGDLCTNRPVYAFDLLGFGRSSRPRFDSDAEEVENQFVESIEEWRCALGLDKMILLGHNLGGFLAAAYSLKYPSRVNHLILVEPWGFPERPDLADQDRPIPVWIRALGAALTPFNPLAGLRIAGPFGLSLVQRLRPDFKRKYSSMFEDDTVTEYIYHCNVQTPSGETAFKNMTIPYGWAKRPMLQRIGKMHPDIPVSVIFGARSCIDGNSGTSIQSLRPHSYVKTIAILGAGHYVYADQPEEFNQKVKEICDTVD
HKDC1 inh – blocks human hexokinase HKDC1 activity. inhibition, % at 20 µM. recombinant HKDC1, G6PDH/diaphorase resazurin coupled fluorescence. hit rate 0.16% among 340,000. AID 493160. Q2TB90;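 active = inhibition above about 35% when tested at 20 µM, limit read from the data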;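 also: plate controls were DMSO wells with enzyme for no effect and DMSO wells lacking enzyme for full effect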
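Assay system – recombinant HKDC1 (HK5) hexokinase enzyme, produced in-house · Input – HKDC1 at 5 µg/mL · Reagent – glucose plus 1 mM ATP as hexokinase substrates · Timing – 90 min reaction incubation at room temperature, dark · Measured by – G6PDH/diaphorase-coupled fluorescence, 1 mM NADP, 100 µM resazurin, 525/613 nm · Benchmarks – DMSO-enzyme wells negative, buffer-substituted wells positive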
Exocytosis CP01 – blocks lytic granule exocytosis; inhibition, % at 10 µM; TALL-104 cells, LAMP-1 externalization, flow cytometry; stimulated with PMA plus thapsigargin; AID 651954; hit rate 11% among 1,500; shares compounds with Exocytosis inh; in the data active = inhibition above about 60%;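 also: 0% = stimulated vehicle wells and 100% = unstimulated wells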
An asterisk follows results filed as active; / = no result shown; ! = not active in a repeat.

SMILES	Exocytosis inh	PfG6PD inh	ABHD5 PLIN5 PPI	HKDC1 inh	Exocytosis CP01
COc1ccc(CCN(C)C(=O)CSc2ncnc3sccc23)cc1OC	77*	9	-2	-11	-12
CCN(Cc1ccccc1)S(=O)(=O)c1ccc(C(=O)N(CCCN(C)C)c2nc3cc4c(cc3s2)OCO4)cc1	66*	0	16	5	55
CCC(C(=O)NCCCN(CC)Cc1ccccc1)n1nc(C)c2sc3ccccc3c2c1=O (stereo not given)	58*	-12	13	-6	-5
CSC1=NC(C)(C)C=C(/C=C/c2ccc(Cl)cc2Cl)N1	75*	3	17	-5	27
NC(=O)CSc1nnc(-c2ccccn2)n1Cc1ccco1	2	-4	0	-3	/
CCCNC(=O)[C@@H]1CCCN1C(=O)[C@@H]1Cc2ccccc2CN1	11	-5	-1	-2	/
CN(C)/C=C/c1c([N+](=O)[O-])c2ccc(O)cc2n1-c1ccccc1	4	19	2	0	/
CCCCCCCCN1C(=O)[C@H](CC(=O)NCCCOCCCC)C[C@@]2(C(=O)OC)CC(C)(C)CC=C12	60*	/	19	/	5
Cc1cn2c(=O)c(C(=O)NCc3ccc4c(c3)OCO4)cnc2s1	59*	-8	1	0	-10
CN(C)CCCN(C(=O)CCc1ccccc1)c1nc2ccc(F)cc2s1	1	10	12	-30	/
CC1(C)SC2C(C(=O)O)N=C(Cc3ccccc3)N2C1C(=O)O (stereo not given)	0	-24	-10	2	/
COc1ccc(NC(=O)COC(=O)CCc2ccc(S(=O)(=O)N3CCOCC3)cc2)c(OC)c1	1	3	0	-5	/
Oc1ccc(/C=N/N2CCN(C3c4ccccc4-c4ccccc43)CC2)cc1	-1	-18	-5	-7	/
Cc1oc(-c2ccccc2)cc1C(=O)NC1CCN(Cc2ccccc2)CC1	67*	-1	-10	-4	-7
COC(=O)c1ccc(N2CCCCC2)c(NC(=O)c2ccco2)c1	93*	13	-6	0	-4
COc1ccc(C(=O)NCCc2nnc3ccc(SCC(=O)Nc4ccccc4F)nn23)cc1	-3	-8	-4	-2	/
O=C(CSc1ncnc2c1cnn2CCc1ccccc1)Nc1cccc(C(F)(F)F)c1	83*	10	-5	0	3
O=c1c2c3c(sc2n(CCN2CCCC2)c(=O)n1Cc1ccco1)CCCCC3	-1	-6	16	7	/
CCn1c2c(c3cc(Br)ccc31)CCC/C2=N\O	6	-6	5	12	/
CCN1CCN(Cc2ccc(NC(=O)c3cc(NC(=O)C(=O)c4c[nH]c5ccccc45)cc(OC)c3)cc2C(F)(F)F)CC1	56*!	38	22*!	4	86*
COc1ccccc1Nc1c2ccccc2nc2ccccc12	82*	3	5	1	38
O=C(CN1CCN(c2ccc(O)cc2)CC1)Nc1cc(S(=O)(=O)N2CCCCC2)ccc1Cl	-2	56	6	11	/
COc1ccc(-c2oc3ncnc(NCCCN(C)C)c3c2-c2ccc(OC)cc2)cc1	69*	16	10	2	6
Cc1nc(C(=O)NCc2ccccc2)sc1C1(C)CC(c2cccc([N+](=O)[O-])c2)=NO1 (stereo not given)	59*	13	3	-1	-5
O=C(C[n+]1cc(-c2ccc(F)cc2)n2c1CCC2)Nc1nc(-c2ccccc2)cs1	2	10	16	-11	/
SMILES	Exocytosis inh	PfG6PD inh	ABHD5 PLIN5 PPI	HKDC1 inh	Exocytosis CP01
O=C(c1ccco1)N1CCC(c2nc(-c3ccccc3Cl)no2)CC1	100*	7	4	7	-5
CC(NC(=O)CCC(=O)c1ccc(F)cc1)C1CC2CCC1C2 (stereo not given)	104*	-5	0	-4	-3
O=C(/C=C\c1ccccc1[N+](=O)[O-])Nc1ccccc1	-2	20	0	-7	/
CCCCN(CC)C(=O)CSc1nc2n[nH]c(C)c2c(=N)n1-c1cccc(C)c1	62*	5	3	3	-10
COc1cc(C(C)=O)ccc1OCC(=O)NCC(c1ccc(F)cc1)N1CCOCC1 (stereo not given)	62*	-4	0	0	-5
O=C(Nc1ccc([N+](=O)[O-])cc1)N1CCc2ccccc2C1	85*	16	-7	4	-12
CCN(CC)CCSc1nnc2c3ccccc3n(CCc3ccccc3)c2n1	60*	11	5	-6	-14
C#CCOCCOCCOCCNc1nc(N2CCOCC2)nc(N2CCN(C(=O)CCCCCCCCCCNC(=O)[C@H](CO)n3cc(CCCCCN)nn3)CC2)n1	-2	-6	4	0	/
CN1CCN(c2ccc(C(F)(F)F)cc2NC(=O)Nc2ccccc2)CC1	-8	2	11	3	/
Cc1cc(-c2ccccc2)nc2cc(C(=O)N(Cc3ccccc3)Cc3ccccc3)nn12	80*	8	2	-2	-2
COc1cc(C)ccc1OCc1cc(C(=O)N2CCC(c3ccc(F)cc3)C2)no1 (stereo not given)	77*	6	-1	3	-3
CC(C)c1ccc(C(=O)Nc2nnc(S(=O)(=O)N3CCCCC3)s2)cc1	1	-20	-12	-1	/
COc1ccc(C(C)(C)C)cc1NS(=O)(=O)c1cccc2cccnc12	59*	24	-1	-1	-12
Fc1c(F)c(F)c(SCn2cc(Br)cn2)c(F)c1F	0	21	-7	-4	/
O=C(NNc1cccc(Cl)n1)Nc1ccc(Cl)cc1	3	33	-2	-7	/
CCCn1c2ccc(C)cc2c2nnc(SCCN3CCCCC3)nc21	42	20	3	0	/
